From PubChem BioAssay AID720574 (Broad Institute, 2013)
About 140 (0.15%) of roughly 96,000 compounds were called active.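 How the source made its calls: active means mean replicate inhibition above about 25%, with at least 55% of replicates also reaching it (limit read from the data, passing the limit was not always enough); inconclusive means only one of those two conditions met; inactive means neither condition met.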 The list comes from a sample in which actives are over-represented; it also holds similar structures and randomly drawn compounds.

What follows are compounds tested against Lysine-specific demethylase 4C (Homo sapiens) (UniProt Q9H3R0) (assay: inhibitors of GASC-1 (KDM4C) histone demethylase, primary screen, biochemical, single concentration HTS (AID 720574)). Settings: GST-KDM4C 2-372, H3K9me3 peptide, LANCE TR-FRET; at 12.5 µM; hits give high values.
Lysine-specific demethylase 4C (Homo sapiens), sequence (Q9H3R0 2-372 limits assumed): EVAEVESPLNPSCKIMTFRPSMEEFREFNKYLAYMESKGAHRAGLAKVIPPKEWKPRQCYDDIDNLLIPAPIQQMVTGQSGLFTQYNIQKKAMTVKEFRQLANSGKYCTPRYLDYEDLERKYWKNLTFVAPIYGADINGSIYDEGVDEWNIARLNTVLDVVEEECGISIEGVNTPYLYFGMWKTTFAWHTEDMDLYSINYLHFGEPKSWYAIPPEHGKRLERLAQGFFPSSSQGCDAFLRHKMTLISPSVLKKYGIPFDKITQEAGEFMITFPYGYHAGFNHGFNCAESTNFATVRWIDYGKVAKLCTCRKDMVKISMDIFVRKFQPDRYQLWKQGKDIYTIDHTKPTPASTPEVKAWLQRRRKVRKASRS
Outline: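 Material: N-terminal GST-fused human GASC-1 (KDM4C) fragment, residues 2-372. Input: 10 nM enzyme. Incubation: enzyme reaction 30 min, then detection 60 min, both room temperature. Doses: one test concentration per compound. Read-out basis: inhibition from TR-FRET ratio decrease. Detection: LANCE TR-FRET, excitation 340 nm, emissions 618 and 671 nm.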

inhibition, inactive:
CCC(=O)N(C)C[C@H]1Oc2ncc(-c3ccccc3OC)cc2C(=O)N([C@H](C)CO)C[C@H]1C 17.4%
CN(C)C(=O)[C@@H]1[C@@H](CO)[C@@H]2Cn3c(ccc(C4=CCCC4)c3=O)[C@H]1N2Cc1ccccn1 1.36%
O=C(C[C@@H]1C[C@@H]2c3cc(NS(=O)(=O)c4ccccc4)ccc3O[C@@H]2[C@@H](CO)O1)NC1CCCCC1 -0.944%
CN1[C@@H]2CN(C(=O)C3CCCCC3)c3ccccc3[C@@H]2[C@@H]1CO 4.33%
COc1ccc(C#Cc2ccc([C@H]3[C@H]4CN(C(=O)c5ccncc5)CC(=O)N4[C@H]3CO)cc2)cc1 -3.07%
CS(=O)(=O)Nc1ccc2c(c1)[C@@H]1C[C@H](CC(=O)NCc3ccccn3)O[C@@H](CO)[C@@H]1O2 -0.895%
CN1C(=O)c2cc(NC(=O)C3CCCC3)ccc2OC[C@@H]2O[C@@H](CC(=O)NCCc3ccncc3)CC[C@@H]21 1.45%
COc1ccc(S(=O)(=O)N(C)C[C@H]2OCCCC[C@H](C)Oc3ccc(NC(=O)Nc4ccc5c(c4)OCO5)cc3C(=O)N([C@@H](C)CO)C[C@@H]2C)cc1 15.8%
O=C(CN1CCOCC1)N1CC(=O)N2[C@H](C1)[C@H](c1ccc(/C=C/c3ccccc3)cc1)[C@@H]2CO 0.257%
CCC(=O)Nc1ccc2c(c1)C(=O)N(C)[C@@H]1CC[C@H](CC(=O)NCc3ccccc3)O[C@H]1CO2 1.95%
CO[C@H]1CN(C)C(=O)c2ccc(NC(C)=O)cc2OC[C@H](C)N(C(=O)Cc2ccccn2)C[C@@H]1C 0.463%
O=C(c1cnccn1)N1CC(=O)N2[C@H](C1)[C@@H](c1ccc(C#CC3CCCC3)cc1)[C@@H]2CO 7.28%
CCCC(=O)Nc1ccc2c(c1)C(=O)N(C)[C@@H]1CC[C@H](CC(=O)NCCOC)O[C@H]1CO2 0.186%
CC(C)NC(=O)N(C)C[C@@H]1OCCCC[C@@H](C)Oc2ccc(NC(=O)NC3CCCCC3)cc2C(=O)N([C@@H](C)CO)C[C@@H]1C 0.134%
O=C(c1ccncc1)N1C[C@@H]2[C@H](c3ccccc31)[C@H](CO)N2C(=O)c1ccncc1 -0.987%
COCC(=O)Nc1ccc2c(c1)[C@@H]1C[C@H](CC(=O)NCc3ccc(-c4ccccc4)cc3)O[C@H](CO)[C@@H]1O2 -3.13%
CN(C)CC(=O)N1[C@@H](CO)[C@H](c2ccccc2)C12CN(C(=O)c1cccc(F)c1)C2 -0.471%
CC=Cc1ccc2n(c1=O)C[C@@H]1[C@@H](CO)[C@H](C(=O)N[C@H](C)c3ccccc3)N(C(=O)c3cnccn3)[C@H]21 (mixture of isomers) 0.423%
CN1c2ccc(-c3cccc(F)c3)cc2[C@H]2[C@H](CCN2C(=O)C2CCCC2)[C@@H]1CO 5.91%
CCC(=O)Nc1ccc2c(c1)C(=O)N(C)[C@H]1CC[C@H](CC(=O)NCC3CCCCC3)O[C@H]1CO2 -0.841%
CN(C)C(=O)[C@@H]1[C@@H](CO)[C@@H]2Cn3c(cccc3=O)[C@H]1N2C(=O)c1ccc(F)cc1 -1.64%
COc1ccc(-c2cn(CC[C@H]3CC[C@@H](N)[C@H](CO)O3)nn2)cc1 -0.108%
COc1ccc2c3c(n(C)c2c1)[C@@H](CO)N(C(C)=O)CC31CCN(C(=O)C2CC2)CC1 -0.393%
Cc1ccc(S(=O)(=O)NCC[C@H]2CC[C@H](NC(=O)c3ccccn3)[C@H](CO)O2)cc1 -1.29%
NCC[C@H]1CC[C@H](NC(=O)C2CC2)[C@@H](CO)O1 0.258%
O=C(C[C@@H]1CC[C@@H]2[C@H](COC[C@H](O)CN2Cc2cccc(C(F)(F)F)c2)O1)NCc1ccc(F)cc1 3.72%
CC(=O)N1[C@H](CO)[C@H](c2ccc(-c3ccccc3)cc2)[C@H]1CNC(=O)NC(C)C -0.299%
COc1ccccc1C#Cc1cnc2c(c1)C(=O)N([C@H](C)CO)C[C@H](C)[C@H](CN(C)S(=O)(=O)c1cn(C)cn1)O2 -1.15%
CCCNC(=O)N1CC2(C1)[C@H](c1ccccc1)[C@@H](CO)N2C(=O)C1CC1 1.13%
CCC(=O)N[C@H]1CC[C@@H](CC(=O)NCC2CC2)O[C@@H]1CO -0.369%
C/C=C/c1ccccc1[C@@H]1[C@@H](C#N)N(C(=O)Cc2ccccn2)[C@H]1CO 0.483%
O=C(NC1CCCC1)[C@H]1[C@H](CO)[C@H]2Cn3c(ccc(-c4ccccc4)c3=O)[C@H]2N1CCc1ccccc1 3.27%
CCCC(=O)Nc1ccc2c(c1)C(=O)N(C)C[C@H](OC)[C@H](C)CN(C(=O)c1ccccn1)[C@H](C)CO2 0.027%
CO[C@@H]1CN(C)C(=O)c2ccc(NC(C)=O)cc2OC[C@@H](C)N(CC2CC2)C[C@H]1C 2.5%
CO[C@H]1CN(C)C(=O)c2ccc(NC(=O)C3CC3)cc2OC[C@H](C)N(CCc2ccccc2)C[C@@H]1C 0.468%
CN(C)Cc1cn(CC[C@H]2CC[C@@H](NS(=O)(=O)c3ccccc3)[C@H](CO)O2)nn1 0.714%
COc1ccc2c3c(n(C)c2c1)[C@H](CO)N(Cc1ccc(F)cc1)CC31CN(CC2CCOCC2)C1 -0.66%
CO[C@@H]1CN(C)C(=O)c2cc(NC(=O)C3CCCC3)ccc2OC[C@H](C)N(C)C[C@@H]1C -0.0185%
CN(C)C(=O)C[C@@H]1CC[C@H](NC(=O)NC2CCCCC2)[C@@H](CO)O1 -0.283%
O=C(C[C@H]1CC[C@H]2[C@@H](COC[C@H](O)CN2S(=O)(=O)c2cccc(F)c2)O1)NC1CCC1 0.711%
C[C@H](CO)N1C[C@H](C)[C@@H](CN(C)S(C)(=O)=O)Oc2cc(C#CC3CC3)ccc2S1(=O)=O 4.29%
